Measured values: ChEMBL document CHEMBL3272230, “Hypoglycemic alpha-cycloalkylphenylmehtyl, furanalkyl, and thiophenealkyl lactamimides” (1976)

Tests used:
Type in all cases: functional
[1] = system: Rattus norvegicus; test: Hypoglycemic activity in fasted glucose primed Sprague-Dawley rat assessed as plasma glucose level at 100 mg/kg administered via oral gavage measured after 2 hrs by glucose-oxidase method relative to control
How it was run: (§1)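 Young male Sprague-Dawley rats, 105-115 g, fasted overnight. Glucose 1 g/kg given subcutaneously, then test compound immediately by gavage. Blood taken 2 h later and plasma glucose measured by glucose oxidase. Six treated rats per group against six glucose-primed controls given vehicle only by gavage. Result expressed as % reduction versus control; values over 20% significant at p ≤ 0.05.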

[2] = system: Rattus norvegicus; test: Hypoglycemic activity in fasted glucose primed Sprague-Dawley rat assessed as plasma glucose level at 50 mg/kg administered via oral gavage measured after 2 hrs by glucose-oxidase method relative to control; how it was run: as §1
[3] = system: Rattus norvegicus; test: Hypoglycemic activity in fasted glucose primed Sprague-Dawley rat assessed as plasma glucose level at 12.5 mg/kg administered via oral gavage measured after 2 hrs by glucose-oxidase method relative to control; how it was run: as §1
[4] = system: Rattus norvegicus; test: Hypoglycemic activity in fasted glucose primed Sprague-Dawley rat assessed as plasma glucose level at 25 mg/kg administered via oral gavage measured after 2 hrs by glucose-oxidase method relative to control; how it was run: as §1
[5] = system: Rattus norvegicus; test: Hypoglycemic activity in fasted glucose primed Sprague-Dawley rat assessed as plasma glucose level at 200 mg/kg administered via oral gavage measured after 2 hrs by glucose-oxidase method relative to control; how it was run: as §1
[6] = system: Rattus norvegicus; test: Hypoglycemic activity in fasted glucose primed Sprague-Dawley rat assessed as plasma glucose level at 6 mg/kg administered via oral gavage measured after 2 hrs by glucose-oxidase method relative to control

Structure (SMILES) | inhibition in vivo at 100 mg/kg [1] | inhibition in vivo at 50 mg/kg [2] | inhibition in vivo at 12.5 mg/kg [3] | inhibition in vivo at 25 mg/kg [4] | inhibition in vivo at 200 mg/kg [5] | inhibition in vivo at 6 mg/kg [6]
c1ccc(C(/N=C2\CCCCCCCCCCCN2)c2cccs2)cc1 (stereo unspecified) | 4% | – | – | – | – | –
c1ccc(C(/N=C2\CCCCN2)c2ccco2)cc1 (stereo unspecified) | 27% | 28% | 13% | 10% | – | –
c1coc(C/N=C2\CCCCCN2)c1 | 0% | – | – | – | 0% | –
c1ccc(C(/N=C2\CCCCCN2)c2cccs2)cc1 (stereo unspecified) | 50% | 46% | 23% | 36% | – | –
c1ccc(C(/N=C2\CCCCCCN2)C2CC2)cc1 (stereo unspecified) | 58% | 46% | 0% | 26% | – | –
CCC(Cc1cccs1)/N=C1\CCCCCCN1 (stereo unspecified) | 44% | – | – | – | – | –
c1ccc(C(/N=C2\CCCCCN2)c2ccco2)cc1 (stereo unspecified) | 52% | 37% | 5% | 34% | – | –
c1ccc(C(/N=C2\CCCCCN2)C2CC2)cc1 (stereo unspecified) | 51% | 41% | 5% | 18% | – | –
c1ccc(C(/N=C2\CCCCN2)C2CC2)cc1 (stereo unspecified) | 36% | 33% | 1% | 23% | – | –
C=CCC(Cc1cccs1)/N=C1\CCCCCN1 (stereo unspecified) | 65% | 49% | 14% | – | – | –
COc1ccc(C(/N=C2\CCC(C(C)(C)C)CCN2)C2CC2)cc1 (stereo unspecified) | 17% | – | – | – | – | –
c1ccc2c(C(/N=C3\CCCCCN3)C3CC3)cccc2c1 (stereo unspecified) | 21% | – | – | – | – | –
c1ccc(C(/N=C2\CCCCCCN2)c2ccco2)cc1 (stereo unspecified) | 61% | 42% | 22% | 29% | – | –
CC(Cc1cccs1)/N=C1\CCCCCN1 (stereo unspecified) | 41% | – | 0% | – | – | –
c1ccc(C(/N=C2\CCCCCN2)C2CCCCCC2)cc1 (stereo unspecified) | 6% | – | – | – | – | –
Cc1ccc(C(/N=C2\CCCCCN2)C2CC2)c(C)c1 (stereo unspecified) | 56% | 43% | 14% | 29% | – | –
c1ccc(C(/N=C2\CCCCN2)c2ccccc2)cc1 | 46% | 52% | 41% | 42% | – | 12%
CCCCNC(=O)NS(=O)(=O)c1ccc(C)cc1 [TOLBUTAMIDE] | 41% | 43% | 16% | 29% | – | –

Structure (SMILES) | inhibition in vivo at 100 mg/kg [1] | inhibition in vivo at 50 mg/kg [2] | inhibition in vivo at 12.5 mg/kg [3] | inhibition in vivo at 25 mg/kg [4] | inhibition in vivo at 200 mg/kg [5] | inhibition in vivo at 6 mg/kg [6]
c1ccc(C(/N=C2\CCCCCCN2)c2cccs2)cc1 (stereo unspecified) | 41% | 37% | 29% | 37% | – | –
C1CCN/C(=N/[C@@H]2CCC[C@@H]2C2CCCCC2)CC1 | 53% | 49% | 33% | 42% | – | 13%
c1csc(C(/N=C2\CCCCCN2)C2CC2)c1 (stereo unspecified) | 44% | – | 33% | – | – | –
c1ccc(C(/N=C2\CCCCN2)c2cccs2)cc1 (stereo unspecified) | 32% | – | 13% | 31% | – | –
c1ccc(C(/N=C2\CCCCCN2)C2CCCC2)cc1 (stereo unspecified) | 46% | – | 12% | – | – | –
c1ccc(C(/N=C2\CCCCCN2)C2CCCCC2)cc1 (stereo unspecified) | 0% | – | – | – | – | –
CCC(Cc1cccs1)/N=C1\CCC(C(C)(C)C)CCN1 (stereo unspecified) | 32% | – | – | – | – | –
c1csc(C(/N=C2\CCCCN2)C2CC2)c1 (stereo unspecified) | 28% | – | – | – | – | –
CCC(Cc1cccs1)/N=C1\CCCN1 (stereo unspecified) | 35% | – | – | – | – | –
CCC(Cc1cccs1)/N=C1\CCCCN1 (stereo unspecified) | 42% | – | 9% | – | – | –
c1ccc(C(/N=C2\CCCCCN2)C2CCC2)cc1 (stereo unspecified) | 44% | – | 14% | – | – | –
Cc1ccc(C(/N=C2\CCCCCCCN2)C2CC2)c(C)c1 (stereo unspecified) | 61% | 47% | 17% | 37% | – | –
CCC(Cc1cccs1)/N=C1\CCCCCN1 (stereo unspecified) | 54% | – | 10% | – | – | –
COc1ccc(C(/N=C2\CCCCCN2)C2CC2)cc1 (stereo unspecified) | 40% | – | 1% | – | – | –
c1csc(C(/N=C2\CCCCCCN2)C2CC2)c1 (stereo unspecified) | 50% | – | 17% | – | – | –
CC(/N=C1\CCCCCN1)C(C)c1cccs1 (stereo unspecified) | 46% | – | 0% | – | – | –
CCC(Cc1cccs1)/N=C1\CCCCCCCN1 (stereo unspecified) | 68% | – | 31% | – | – | –
